Source: PubChem (several laboratories)
Hits are enriched below; roughly 1.4% of the tested compounds scored in any of these assays.
CHT allo act – allosterically activates the human high affinity choline transporter. B-score at 10 µM. AID 488977. CHT-expressing cells, membrane potential dye, choline EC20; active compounds read high; LV-AA mutant CHT in HEK293 cells. hit rate 0.49% among 310,000;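 active = initial fluorescence not abnormally high and integrated response B-score, plate-corrected, over 3 SD above library mean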
Target sequence (Q9GZV3 whole entry, looked up): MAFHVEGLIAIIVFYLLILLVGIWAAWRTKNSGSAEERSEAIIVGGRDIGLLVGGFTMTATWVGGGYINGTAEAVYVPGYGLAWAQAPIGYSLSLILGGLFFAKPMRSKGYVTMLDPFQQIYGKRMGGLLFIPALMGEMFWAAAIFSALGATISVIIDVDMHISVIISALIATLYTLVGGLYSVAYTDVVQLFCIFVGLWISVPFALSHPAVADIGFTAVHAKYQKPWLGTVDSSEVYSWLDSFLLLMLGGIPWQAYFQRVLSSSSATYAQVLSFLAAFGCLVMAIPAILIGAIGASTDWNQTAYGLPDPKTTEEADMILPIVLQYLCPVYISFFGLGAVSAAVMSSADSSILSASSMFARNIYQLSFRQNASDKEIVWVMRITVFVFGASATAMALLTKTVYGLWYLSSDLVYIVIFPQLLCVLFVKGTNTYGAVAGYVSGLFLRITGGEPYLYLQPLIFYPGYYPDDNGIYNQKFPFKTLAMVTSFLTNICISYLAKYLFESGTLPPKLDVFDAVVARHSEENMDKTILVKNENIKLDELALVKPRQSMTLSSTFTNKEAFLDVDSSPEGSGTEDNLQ
TNAP act hiacc – TNAP (human) activation, high acceptor; 200,000 tested, under 10 active; purified TNAP, CDP-star luminescence, 1 M DEA, 30 min; active compounds read high; 0 = EDTA background, 1 = DMSO-only activity; activation factor at 20 µM;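 active = activation factor at least 2 at 20 µM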
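Control set: EDTA negative control, DMSO positive control / Assay system: human TNAP / Quantity: TNAP 1/800 final / Evaluation: TNAP activation factor scaled between EDTA and DMSO control wells / Measured by: luminescent substrate turnover signal / Compound dosing: one dose, 20 µM / Times: 30 min enzyme reaction at room temperature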
TNAP inh hi DEA – TNAP (human) inhibition, high acceptor; inhibition, % at 20 µM; purified TNAP, CDP-star luminescence, 1 M DEA; P05186; AID 1135; hit rate 0.03% among 200,000;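 active = over 50% inhibition of tissue-nonspecific alkaline phosphatase at 20 µM in the single-dose screen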;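 note: plate controls were DMSO wells for no effect and EDTA-quenched wells as full inhibition for full effect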
CHT inh – inhibitors of human choline transporter CHT; Q9GZV3; CHT-expressing cells, membrane potential dye, choline response; active compounds read low; B-score at 10 µM; hit rate 0.86% among 310,000;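 active = B-score over 3 SD under the library average, and starting fluorescence ratio not unusually high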;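 note: choline stimulus applied at its EC90 after an EC20 pre-addition; B-score computed on integrated fluorescence ratio after choline addition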
TNAP inh no acc – inhibitors of human TNAP without phosphate acceptor; hit rate 0.26% among 200,000; AID 1012; purified TNAP, CDP-star luminescence, 30 min; inhibition, % at 20 µM; P05186;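 active = tissue-nonspecific alkaline phosphatase inhibition above about 50% at 20 µM in the single-dose screen, limit read from the data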;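 note: 0% = DMSO negative control and 100% = EDTA positive control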
ABCB6 inh 2 – human ABCB6 transporter inhibition | fluorescence ratio to DMSO, % at 10 µM | hit rate 0.19% among 360,000 | K562-ABCB6 porphyrin accumulation, flow cytometry, 1 h; active compounds read low;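 active = fluorescence ratio to DMSO below 75%, the collection mean minus 3 SD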;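 note: signal is porphyrin accumulated inside mitochondria; 100% equals median channel fluorescence of DMSO control wells; lower ratio means ABCB6 inhibition with less porphyrin fluorescence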
* marks the source's active call; other numbers are inactive results; i = inactive; nt = no result given.

SMILES	CHT allo act	TNAP act hiacc	TNAP inh hi DEA	CHT inh	TNAP inh no acc	ABCB6 inh 2
Cc1ccc(S(=O)(=O)Nc2cc(S(=O)(=O)N3CCCCC3)ccc2N2CCOCC2)cc1	i	1	-2	i	-10	104
Cc1n[nH]c(C)c1S(=O)(=O)N1CCCC(C(=O)N2CCc3ccccc32)C1 (configuration not stated)	i	1	-4	i	20	92
CC(C)[C@H](CO)NC(=O)[C@H]1O[C@@H](n2ccc(=O)[nH]c2=O)[C@H](O)[C@@H]1O	nt	nt	nt	nt	nt	100
COc1ccc(-c2nc3n(n2)C(=O)CC(c2ccco2)S3)cc1 (configuration not stated)	i	1	0	i	76*	103
COc1cccc(/C=N/NC(=O)c2cc(C34CC5CC(CC(C5)C3)C4)[nH]n2)c1	i	0.9	6	i	86*	100
O=C(CCC1CCCN(C(=O)C2=CCCCC2)C1)N1CCN(c2ccccn2)CC1 (configuration not stated)	i	1.1	-5	i	-7	96
N#CC1=C(N)Oc2n[nH]c(-c3cccs3)c2C1C1C=CCCC1 (configuration not stated)	i	1	-5	i	54*	89
COc1cc(/C=C/C(=O)OCC(=O)NCc2ccco2)ccc1O	i	nt	nt	i	nt	93
Cc1ccc(NC(=O)CSc2nc3ccccc3c(=O)n2CCCN2CCCCC2)cc1C	7.3*	1	-1	i	-26	101
COC(=O)[C@H](Cc1c[nH]c2ccccc12)NC(=O)NCc1ccc(OC)c(OC)c1	i	nt	nt	i	nt	86
Cc1c(OCC(=O)NCCCN2CCCC2=O)ccc2c3c(c(=O)oc12)CCCC3	i	nt	nt	i	nt	97
COc1cc(/C=C2/C(=N)N3C(=NC2=O)SN=C3S(C)(=O)=O)ccc1OS(=O)(=O)c1ccccc1	i	nt	nt	-6.2*	nt	nt
O=C(CN1CCN(c2cccc(C(F)(F)F)c2)CC1)N(C1CCCC1)C1CCS(=O)(=O)C1 (configuration not stated)	nt	nt	nt	nt	nt	96
O=C(c1cccnc1)n1nc(-c2ccco2)nc1NCc1cccs1	nt	1	-2	nt	63*	98
Cc1ccccc1OCc1nnc2c3cnn(C)c3ncn12	i	1.1	-6	i	55*	89
CC(C)(C)c1ccc(C(=O)N2CCC(C(=O)NC3CCCCCC3)CC2)cc1	i	nt	nt	-5.1*	nt	95
CCc1ccc(-n2c(O)cnc2Nc2nc(C)cc(C)n2)cc1	i	1.1	-11	i	-20	100
COc1ccc2nc(-n3c(O)c(C4=c5ccccc5=NC4=O)[nH]c3=S)sc2c1	i	0.1	88*	i	45	100
CC1(C(=O)NS(=O)(=O)c2ccc3ccccc3c2)CCN1C(=O)Cc1ccc(Cl)cc1Cl (configuration not stated)	nt	nt	nt	nt	nt	97
S=C(NCCc1ccccc1)Nc1cccc2cnccc12	i	1	2	i	53*	96
CCN(CC)CCNC(=O)c1ccc2c(=O)n(C3CCCC3)c(=S)[nH]c2c1	i	1	-1	-15*	-7	102
CC1(OC(=O)c2cccs2)C(=O)C=C2C=C3CCCN3C=C2C1=O (configuration not stated)	i	nt	nt	-5.3*	nt	94
O=C(O)c1ccccc1N/C=C\[N+](=O)[O-]	i	1	-2	i	-3	100
CCn1c(SCC(=O)N2CCC(C)CC2)nnc1-c1ccco1	i	nt	nt	i	nt	93
O=C(Cc1c(F)cccc1Cl)NCC(=O)OCc1ccccc1	i	nt	nt	i	nt	94
SMILES	CHT allo act	TNAP act hiacc	TNAP inh hi DEA	CHT inh	TNAP inh no acc	ABCB6 inh 2
Nc1nc(Cl)cc(N2CCCC2)n1	i	1	-4	i	-8	95
Nc1ccc(Cl)c(S(=O)(=O)Nc2cccc(Cl)c2)c1	i	1	-1	-8.9*	-5	96
C=CCn1c(SCC(=O)Nc2ccccc2C)nc2sc(C)c(C)c2c1=O	i	1.1	-6	i	-46	73*
NS(=O)(=O)c1ccc(CCNc2ccn3nc(-c4ccccc4)cc3n2)cc1	nt	nt	nt	nt	nt	103
Cc1cc(SCC(=O)N/N=C/c2ccc(O)c(O)c2)c(C)cc1Br	i	0.9	12	i	50*	104
Cc1c(Br)cccc1NC(=O)C1(C)CCN1CCc1ccccc1 (configuration not stated)	nt	nt	nt	nt	nt	101
COc1cccc(/C=N/NC(=O)c2cc(-c3cccn3C)n[nH]2)c1	i	0.9	7	i	94*	100
COc1ccc(C(=O)NC2CCCCCC2)cc1OC1CCN(C(C)=O)CC1	i	nt	nt	i	nt	102
C#CCOCCOCCOCCNc1nc(N2CCN(C(=O)[C@H](CCCCN)n3cc(C(N)CO)nn3)CC2)nc(N2CCN(C(=O)[C@H](CCCCN)n3cc(C(N)COC(=O)C(F)(F)F)nn3)CC2)n1 (some centres not stated)	7.1*	nt	nt	i	nt	nt
Cc1c(Cl)c(C(=O)Nc2nc3ccccc3n2CCN2CCCCC2)nn1C	9.7*	1	-2	i	-16	nt
Cc1ccc(N(C)S(=O)(=O)c2ccc(-c3cnc(C4CC4)o3)cc2)cc1	6.4*	nt	nt	i	nt	101
COc1ccc(NC(=O)CN2C(=O)NC(C)(c3ccccc3)C2=O)c(OC)c1 (configuration not stated)	i	nt	nt	i	nt	97
C/C(=N\NC(=O)c1ccccc1)c1cc2cc([N+](=O)[O-])ccc2oc1=O	i	0.4	58*	i	19	97
Cc1[nH]c2ccccc2c1/C=N/NC(=O)c1cc(-c2cccs2)[nH]n1	i	0.9	13	i	81*	97
CCS(=O)(=O)n1nc(-c2ccccc2)nc1SC	i	1	-4	i	54*	94
COc1ccccc1-n1c(=O)oc2ccc(Cl)cc2c1=O	i	1	-2	-8.5*	-11	100
CCCc1nnc2n1N=C(c1ccc(OC)c(OC)c1)CS2	i	1.1	-8	-5*	-16	105
O=S(=O)(NCCc1ccccc1)c1ccc(Br)cc1	i	nt	nt	i	nt	99
CC1C(=O)NN=C1C(=O)N/N=C\c1ccc(O)cc1O (configuration not stated)	i	0.9	11	i	72*	100
Cc1ccc(-c2cc(C(=O)N/N=C/c3c(C)nn(-c4ccccc4)c3C)n[nH]2)s1	nt	0.9	6	nt	60*	109
S=c1[nH]nc(-c2ccco2)n1/N=C/c1ccc(Cl)c(Cl)c1	i	1	5	i	58*	99
O=c1cc(-c2ccccc2Cl)oc2c(NS(=O)(=O)c3cc(Cl)cc(Cl)c3O)ccc(O)c12	i	1	-2	-9.8*	5	96
CCN(CC)S(=O)(=O)c1ccc(N2CCOCC2)c(NS(=O)(=O)c2ccc(C)cc2)c1	i	0.9	5	i	1	94
C/C(=N/NC(=O)c1ccc(Cl)s1)c1ccc(NC(=O)COc2ccc(Cl)cc2)cc1	i	1	4	i	-6	53*
